# High-throughput results as filed in PubChem BioAssay.
# Shown are actives, neighbours in structure and some others; about 3.7% of the full set was active somewhere.
# XBP1 UPR activ: activators of adaptive arm of unfolded protein response (XBP1) | CHO-XBP1 luciferase reporter, IRE1-XBP1 UPR activation, luminescence; percent of tunicamycin response, DMSO as zero | activation, % at 20 µM | actives 0.33% (n = 330,000);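 active = versus positive control, 20 µM dose yields 30% or more activation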
#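 Material: CHO-XBP1 cells stably carrying IRE1-XBP1-driven luciferase reporter | Medium: F12 with 10% serum | Compound dosing: 20 µM single concentration, DMSO 1% | Incubation: Overnight seeding at 37 °C, 6 h compound treatment at 37 °C | Detection: Steady-Glo luminescence read | Read-out basis: % activation of reporter signal versus tunicamycin and DMSO controls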
# MDM2 E3 inh: blocks human Mdm2 ubiquitin ligase activity; cell-based MDM2 ubiquitination luciferase reporter, 2 h; 0 = plate control, 100 = twice control, blank-subtracted; signal enhancement, % at 5 µM; Q00987; actives 0.11% (n = 210,000);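 active = signal enhancement of 30% or more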;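 also: luminescence tracks abundance of the self-degrading MDM2-luciferase fusion protein; higher signal means inhibition of MDM2 E3 ligase activity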
#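 Material: stable MDM2–luciferase fusion reporter cells / Quantity: 2000 cells/well / Dosing: single 5 µM compound dose, 0.2% final DMSO / Buffer or medium: DMEM / Schedule: 4 h cell settling then 2 h compound exposure, 37 °C / Detection: luminescence with SteadyLite reagent, 15 min at room temperature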
# Mdm2 MdmX PPI: disrupts the human Mdm2-MdmX interaction; O15151+Q00987; SaOS-2 split-luciferase Mdm2/MdmX complementation, luminescence; inhibition, % at 8 µM; actives 3% (n = 330,000); AID 485346;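 active = inhibition of at least 50% at 8 µM in the primary screen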
# UPR CHOP act: apoptotic UPR (CHOP) activation; activation, % at 10 µM; CHO-CHOP luciferase reporter, luminescence; percent of tunicamycin response over DMSO baseline; actives 0.34% (n = 330,000);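 active = at 10 µM dose, activation of 40% or more, normalized to positive control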
#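 System: CHO CHOP reporter cells. Amount: 500 cells per well. Buffer or medium: F12 medium, 10% FBS. Compound dosing: one dose, 10 µM in 0.5% DMSO. Incubation: 6 h compound exposure at 37 °C after overnight seeding. Technique: Steady-Glo luciferase luminescence. Benchmarks: tunicamycin and DMSO controls.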
# B2AR ag: human beta-2 adrenergic receptor agonism by FAP; actives 0.43% (n = 340,000); AID 504454; P07550; response, % (concentration not given with the values); Am2.2-beta2AR cells, FAP receptor internalization, flow cytometry;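 active = response above a set limit, near 3 SD of response in nonfluorescent compounds, cut at about 42% in these data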
# Target sequence (P07550 whole entry, looked up): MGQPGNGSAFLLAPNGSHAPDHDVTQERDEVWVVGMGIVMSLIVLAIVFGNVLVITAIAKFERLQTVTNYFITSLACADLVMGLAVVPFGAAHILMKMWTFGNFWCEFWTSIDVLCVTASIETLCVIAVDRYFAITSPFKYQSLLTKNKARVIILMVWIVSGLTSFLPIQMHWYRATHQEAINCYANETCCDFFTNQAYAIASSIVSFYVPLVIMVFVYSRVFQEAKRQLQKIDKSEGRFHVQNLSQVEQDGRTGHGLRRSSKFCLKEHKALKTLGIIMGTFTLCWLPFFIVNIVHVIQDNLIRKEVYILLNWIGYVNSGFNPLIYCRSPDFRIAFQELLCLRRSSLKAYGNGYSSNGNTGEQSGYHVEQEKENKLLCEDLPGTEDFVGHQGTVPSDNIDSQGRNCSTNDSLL
# Dynein cargo inh: blocks dynein driven cargo transport along microtubules; 3617.4 mouse cells, GR-EGFP nuclear translocation imaging; test concentration mostly 20 µM; stimulated with dexamethasone, 1 µM; hits give low values; z-score, hits read low; actives 0.47% (n = 220,000); AID 1381;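 active = plate z-score of nuclear minus cytoplasmic receptor signal below a set negative limit, without overly bright fluorescence or cell loss, cut at about -3.5 in these data, passing the limit was not always enough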;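 also: z-score of nuclear minus cytoplasmic ring GR-EGFP intensity difference per well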
#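 medium = tetracycline-free induction medium containing charcoal-stripped FBS | probe or stimulus = dexamethasone, 1.0 µM final | timing = 48 h induction, then 1 h compound, then 30 min agonist, 37 °C | detection = automated 10x imaging of fixed Hoechst-stained cells | read-out basis = nuclear versus cytoplasmic GR-EGFP signal, averaged per well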
# Mdm2-MdmX conf: confirmation of human Mdm2/MdmX interaction inhibitors; Mdm2-MdmX binding, luminescent assay; inhibition, % at 8 µM; AID 489028; actives 55% (n = 10,000); shares compounds with Mdm2 MdmX PPI; in the data active = inhibition above about 40%
# Full FLuc ctr: full-length luciferase inhibition in Mdm2/MdmX counter-screen; inhibition, % at 8 µM; actives 77% (n = 6,200); SaOS-2 full-length luciferase counterscreen, luminescence; AID 504607; shares compounds with Mdm2 MdmX PPI;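 active = mean inhibition at 8 µM reaching about 37%, which flags the compound as non-specific, limit read from the data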;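 also: p53-null SaOS-2 cells with luciferase driven by a doxycycline-inducible promoter; compound on cells about two nights before reading with doxycycline added after day one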
# Numbers stand for hits; . = inactive; / = not tested or not shown.
SMILES,XBP1 UPR activ,MDM2 E3 inh,Mdm2 MdmX PPI,UPR CHOP act,B2AR ag,Dynein cargo inh,Mdm2-MdmX conf,Full FLuc ctr
O=C(Cc1ccccc1[N+](=O)[O-])OCc1cccc([N+](=O)[O-])c1,.,/,.,.,/,/,/,/
CN1CCCN(C(=O)c2cc(-c3ccc(Cl)c(Cl)c3Cl)nc3ccccc23)CC1,.,.,53.3,.,.,.,.,75.9
COc1ccc(Nc2nc(Nc3ccc(OC)cc3OC)nc(N3CCN(C)CC3)n2)c(OC)c1,.,.,50.8,.,.,.,.,/
CN(C)CCCn1c(SCC(=O)Nc2nc(-c3cccc(Br)c3)cs2)nc2ccccc2c1=O,.,/,100.3,.,.,.,55.6,115.1
O=C(Nc1ccc(N2CCOCC2)cc1)c1cnccn1,.,/,54,.,.,/,.,/
CCSc1nc(-c2ccccc2)nc(C(Cl)Cl)n1,.,.,98,.,.,.,100,.
COc1ccc(NC(=O)c2sc3ncnc(N4CCN(c5ccccn5)CC4)c3c2C)cc1Cl,.,/,57,.,.,/,.,/
CN(C)CCN(C(=O)/C=C/c1cccs1)c1nc2ccc(F)cc2s1,.,.,59,.,.,.,43,56
CCCn1c2ccccc2c2nnc(SC(CC)C(=O)Nc3cc(C)on3)nc21 (centres undefined),.,/,.,.,.,.,/,/
COc1cc(CNC(C)(C)CO)cc(Br)c1OCc1ccccc1,.,.,.,.,.,.,/,/
CCN(CC)C(=O)[C@H]1C[C@H](CC(=O)NCc2cccc(C(F)(F)F)c2)C(=O)N2CCc3c([nH]c4cc(-c5ccco5)ccc34)[C@]12C,.,/,53,.,.,/,.,/
CC1CCC(C(C)C)C(OC(=O)CSc2nc(N)cc(=O)[nH]2)C1 (centres undefined),.,.,.,.,.,.,/,/
O=C(OCCNc1nc(-c2ccccc2)nc2ccccc12)c1cccnc1,.,.,.,.,.,.,/,/
CC(=O)NC(c1ccc(Cl)cc1Cl)c1ccc2cccnc2c1O (centres undefined),.,/,68.0,.,.,/,86.7,53.5
Cn1nnnc1Sc1ncnc2scc(-c3cccc(Br)c3)c12,.,/,96,.,.,/,100,49
O=C(NNC1=C(C(=O)C(F)(F)F)CCC1)c1cccc(O)c1,.,.,.,.,.,.,/,/
Fc1ccc2c(c1)C(c1ccc(N3CCOCC3)cc1)=NNC(c1cccs1)=N2,.,.,.,.,.,.,/,/
CC(=O)c1ccccc1OCc1ccc(S(=O)(=O)Cc2ccccc2)cc1,.,/,.,.,.,/,/,/
CCN(CC)c1nc(-c2ccccn2)nc(-c2ccccc2)c1C#N,.,.,59,.,.,.,.,/
COc1ccc(S(=O)(=O)Nc2ccc3c(c2)OCCO3)cc1OC,.,/,.,.,.,/,/,/
CC(O)(CC(=O)CC(=O)c1ccccc1)c1ccccc1 (centres undefined),/,/,/,/,.,/,/,/
COc1ccc(C(CNC(=O)c2ccc(OC)c(S(=O)(=O)N3CCCC3)c2)N2CCCC2)cc1 (centres undefined),.,/,.,.,.,/,/,/
O=C(CN1C(=O)NC2(CCCc3ccccc32)C1=O)NCc1cccs1 (centres undefined),.,/,.,.,.,/,/,/
CCN(CC)c1ccc(/C=N/NC(=O)c2c(Cl)cnn2C)c(O)c1,.,.,70.9,.,.,.,81.1,.
C/C(=N/NC(=O)c1ccc(C)s1)c1cccc(NC(=O)COc2ccc(Cl)cc2Cl)c1,.,.,.,.,.,.,/,/
SMILES,XBP1 UPR activ,MDM2 E3 inh,Mdm2 MdmX PPI,UPR CHOP act,B2AR ag,Dynein cargo inh,Mdm2-MdmX conf,Full FLuc ctr
C/C(=N\NC(=O)c1cccc(N/N=C(\C)c2ccc([N+](=O)[O-])cc2)c1)c1ccc([N+](=O)[O-])cc1,.,/,68.8,.,.,.,.,/
O=C(NCCCNC(=O)c1cccnc1)c1ccc(Cl)cc1,.,/,.,.,.,/,/,/
CC(=O)NC(c1ccc2ccccc2c1)c1ccc2cccnc2c1O (centres undefined),.,/,86.1,.,.,/,89.7,.
COC(=O)c1cc(S(=O)(=O)NCCc2sccc2C)c[nH]1,.,/,.,.,.,/,/,/
CCN1CCN(Cc2ccc(NC(=O)c3ccc(C)c(NC(=O)C(=O)c4c[nH]c5ccccc45)c3)cc2C(F)(F)F)CC1,.,.,100,.,50,.,93,.
COc1ccccc1CN(C)C(=O)c1cccc(S(=O)(=O)N2CCCc3ccccc32)c1,.,/,.,.,.,/,/,/
COc1ccc(-c2ccc3oc(-c4ccc(OC)cc4)c(C#CC4(O)CCCCC4)c3c2)cc1,.,/,70,.,.,/,.,/
OCCN1CCN(CCCN2c3ccccc3Sc3ccc(Cl)cc32)CC1,.,/,.,.,/,.,/,/
O=C1OCCC1(c1ccccc1)c1ccccc1,.,/,.,.,.,/,/,/
COc1cccc(NC(=O)CN(C)C(=O)c2cc(-c3cccc(Br)c3)nc3ccccc23)c1,.,/,70,.,.,/,.,/
COc1ccc(C(=O)Nc2cc(C)c3c(=O)oc4ccccc4c3n2)cc1,.,.,73.8,.,.,.,.,/
c1ccc(Nc2nc(N3CCOCC3)nc(N3CCOCC3)n2)cc1,.,.,56,.,.,.,.,/
COc1ccc(Br)cc1/C=N/NC(=O)c1ccco1,.,.,.,.,.,.,/,/
N/C(Cc1ccc(Cl)cc1)=N\OC(=O)c1ccc2ccccc2c1,.,.,99.4,.,.,.,.,/
O=C(Cc1c[nH]c2ccccc12)Nc1ccc(N2CCOCC2)cc1,.,.,.,.,.,.,/,/
Cc1cccc(C)c1NC(=O)C1CSC2(C)CCC(=O)N12 (centres undefined),.,/,.,.,.,/,/,/
COc1cccc(CNc2ncnc3cc(OC)c(OC)cc23)c1,.,.,.,.,.,.,/,/
CN1CCN(c2nc3ccccc3nc2C(C#N)C(=O)OC2CCCCC2)CC1 (centres undefined),.,.,51,.,.,.,.,84
